# From PubChem
# HUVEC prolif 384 = inhibitors of human endothelial cell proliferation | AID 648 | 86,000 tested, 1.1% active | HUVEC proliferation, CellTiter-Glo luminescence, 72 h; stronger effect = lower value | viability, % at 10 µM (by protocol);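 active = viability at or below 30%; inactive = viability above 30%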;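 note: 100% = median luminescence of DMSO-only cell control wells on each plate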
# H69AR inhibit = blocks growth of human H69AR lung tumor cells. H69AR lung tumor viability, ATP luminescence, 72 h; stronger effect = lower value. viability, % at 10 µM. 85,000 tested, 6% active. AID 598;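 active = viability at or below 40%; inactive = viability above 40%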;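 note: multidrug resistant small cell line overexpressing MRP-1 efflux transporter; 100% = mean luminescence of untreated control wells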
# Fibroblast inh = blocks proliferation of human lung fibroblasts; LL 47 human lung fibroblast viability, ATP luminescence; stronger effect = lower value; viability, % at 10 µM; 85,000 tested, 1.1% active; AID 719;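 active = viability at or below 50% in the single dose screen; inactive = viability above 50%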;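 note: compound exposure lasted 72 h before the ATP readout; 100% = median luminescence of untreated cell-only wells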
#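 material = human LL 47 lung fibroblast cells | dosing = compounds added from tenfold dosing solution, 0.1% DMSO final | timing = overnight cell rest, 72 h compound treatment at 37 °C | measured by = CellTiter-Glo luminescence measuring cellular ATP | evaluation = % viability versus median cells-only luminescence | control set = cell-only wells, no compound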
# HCT116 PTEN-null = PTEN-deleted cell growth suppression. HCT116 PTEN-null viability, CellTiter-Glo, 60 h; stronger effect = lower value. viability, % at 10 µM. 140,000 tested, 1.2% active. AID 827;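 active = viability at or below a set limit, 4 SD under the median of all tested compounds, cut at about 3.7% in these data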;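 note: PTEN knockout HCT116 line with beta catenin targeted HCT116 as companion control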
# HCT116 bCat-KO = beta-catenin-lacking colon tumor cell growth suppression; HCT116 beta-catenin knockout viability, CellTiter-Glo, 60 h; stronger effect = lower value; viability, % at 10 µM; 140,000 tested, 1.5% active;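 active = viability at or under a set limit, the compound median less 4 SD, cut at about 6% in these data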;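 note: 0% = Hyamine 1622 control at 20 µM and 100% = untreated cell control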
# The depositor's hits bear a star; . = no result shown. This is one part of a sample in which hits are shown more often than they occur.
SMILES,HUVEC prolif 384,H69AR inhibit,Fibroblast inh,HCT116 PTEN-null,HCT116 bCat-KO
Nc1c(S(=O)(=O)c2cccc(Cl)c2)c2nc3ccccc3nc2n1/N=C/c1ccc(O)c(O)c1,6.0*,1.3*,14*,1.5*,1.1*
CCn1cc([N+](=O)[O-])c(C(=O)N2N=C(c3ccc4ccccc4c3)CC2c2ccccc2O)n1 (stereo unspecified),15*,86,80,5,3.2*
CCOC(=O)CC(=O)CSc1nc2c(c(C)c1C#N)CCC2,78,12*,103,82,94
COc1cc2c(cc1OC)C(C1C(=O)CC(C)CC1=O)N(C(=O)CCl)CC2 (stereo unspecified),.,.,.,98,84
CN1CCN(C2=Cc3ccccc3Sc3cc(F)c(Cl)cc32)CC1,8.8*,0.0*,94,27,22
c1ccc(-c2nc(CSc3n[nH]c(-c4cccs4)n3)cs2)cc1,90,82,101,88,82
Nc1c(C(=O)OCC2CCCO2)c2nc3ccccc3nc2n1C1CCCC1 (stereo unspecified),54,15*,70,20,23
O=C(COC(=O)Cc1c(Cl)cccc1Cl)Nc1ccc(OC(F)(F)F)cc1,.,.,.,91,91
CCCCOc1ccc(CC(=O)NO)cc1,89,4.8*,94,92,93
COc1ccc(C2=Nn3c(nnc3-c3ccccn3)SC2)cc1,82,24*,88,46,56
C/C(=N\NC(=O)CN1CCN(Cc2ccc(C)cc2)CC1)c1ccncc1,.,.,.,92,96
Cc1sc2nc(SCC(=O)NCc3ccco3)n(CCc3ccccc3)c(=O)c2c1C,60,22*,47*,101,93
CN(C)S(=O)(=O)c1ccc(S(=O)(=O)N(Cc2ccco2)Cc2ccccc2Cl)cc1,94,40*,80,80,76
CCCCCCCCCCCCOC1OC(CO)C(O)C(O)C1NC(C)=O (stereo unspecified),.,.,.,78,84
CC1(C)Cc2nc3sc4c(SCC(=O)NCc5ccco5)ncnc4c3cc2CO1,75,26*,62,97,106
Cc1ccc(C(=O)Nc2nc3ccc(S(C)(=O)=O)cc3s2)o1,67,29*,77,64,61
Cc1ccc(S(=O)(=O)Nc2ccccc2/C=N/c2nc3ccccc3n2C)cc1,.,.,.,75,77
CCCCCC(=O)N/N=C(\C)c1ccccn1,.,.,.,5,4.3*
CC(C)c1ccc(C(=O)CSc2n[nH]c(-c3ccncc3)n2)cc1,98,31*,101,88,89
O=C(COc1ccc(Cl)cc1)NC1=NN(c2ccccc2)C(=O)C1,.,.,.,100,93
COc1ccc(CNC(=O)COC(=O)[C@H](Cc2c[nH]c3ccccc23)NC(=O)c2cccs2)cc1,.,.,.,79,85
N#Cc1cc(C(=O)c2ccccc2OCC(=O)Nc2ccccc2Cl)cn(C2CCCCC2)c1=O,.,.,.,75,75
Cc1ccc(N=C2NC(=O)/C(=C\c3ccsc3)S2)c(C)c1,.,.,.,66,70
Cc1ccc(CSCCNS(=O)(=O)c2ccc(C)cc2)cc1,.,.,.,91,97
CCCc1nc2oc3c(NCCN(C)C)ncnc3c2c2c1CCCC2,39,8.9*,4.3*,1.8*,2.0*
SMILES,HUVEC prolif 384,H69AR inhibit,Fibroblast inh,HCT116 PTEN-null,HCT116 bCat-KO
CNC(=S)N(Cc1ccc2c(c1)OCO2)C1CC(=O)N(c2ccccc2)C1=O (stereo unspecified),.,.,.,91,97
O=C(Nc1ccc(N2CCN(C(=O)c3ccccc3)CC2)c(Cl)c1)c1ccc(Br)o1,.,.,.,15,10
COC(=O)c1nc(NC(C)=O)n[nH]1,103,93,105,99,99
CC(NC(=O)CSc1nc2c(c(C(F)(F)F)n1)CCc1ccccc1-2)c1ccccc1 (stereo unspecified),97,84,105,72,75
C/C(=N\Nc1nc(-c2cc(C)ccc2C)cs1)c1cc2c(ccc3ccccc32)oc1=O,.,.,.,92,90
O=C(Nc1ccc(Cl)cc1)Nc1nnc(-c2ccncc2)s1,.,.,.,2.1*,4.3*
COc1ccc(OC)c(C2C=C(c3ccc(C)c(C)c3)Nc3nnnn32)c1 (stereo unspecified),60,14*,64,90,110
Cc1ccc(C)c(NC(=O)/C(C#N)=C/c2ccc(Sc3nncn3C)c([N+](=O)[O-])c2)c1,.,.,.,75,76
COc1ccc(C(C(=O)NC2CCCCC2)N(C(=O)CCl)c2cccc(Cl)c2)cc1 (stereo unspecified),.,.,.,1.6*,2.3*
O=C(CSc1nc2c(c(C(F)(F)F)n1)CCc1ccccc1-2)NCc1ccco1,75,30*,108,51,77
CCc1ccc2c(CN(CC)Cc3nc4ccccc4c(=O)[nH]3)cc(=O)oc2c1,83,36*,90,64,65
Cc1nc2ccccc2c(=O)n1NC(=O)Cc1ccccc1,98,101,104,.,.
Cc1ccc(/C=N/N2C(=S)SC(C)(C)C2N(O)C(=O)Nc2ccc([N+](=O)[O-])cc2)cc1 (stereo unspecified),90,74,92,9,3.7*
CCCCNc1ncnc2c1cnn2-c1ccc(Cl)cc1,60,19*,59,23,19
CCOC(=O)Cc1cn2c(=O)cc(CSCC(=O)Nc3ccc(C)c(C)c3)nc2s1,102,93,103,100,95
N/C(=N\OC(=O)Nc1ccc(Cl)cc1)c1ncc(C(F)(F)F)cc1Cl,67,32*,106,84,78
Cc1ccccc1Cc1c(C)nc2nc(SCC(=O)NCc3ccco3)nn2c1C,.,.,.,78,86
O=C(Nc1ccc([N+](=O)[O-])cc1)c1nc[nH]c1C(=O)NC1CCCCC1,.,.,.,1.2*,2.8*
C=CCn1c(SCC(=O)c2[nH]c(C)c(C(=O)OCC)c2C)nc2scc(-c3ccc(OC)cc3)c2c1=O,.,.,.,1.6*,1.7*
CCOC(=O)c1ccc2c(c1)nc(COc1ccc3ccccc3c1)n2CC,78,24*,99,77,78
CCc1ccc(N2C(=O)c3sc4nnc(-c5ccccc5)c(=O)n4c3C2=O)cc1,81,30*,61,86,101
COc1ccc(/C=C/c2nc3cc(-c4ccccc4)ccc3o2)cc1O,.,.,.,30,54
O=C1CC(c2ccc(F)cc2)Sc2nc(C34CC5CC(CC(C5)C3)C4)nn21 (stereo unspecified),.,.,.,79,94
COc1ccc(OCC(O)Cn2c(=N)n(Cc3ccccc3)c3ccccc32)cc1 (stereo unspecified),73,82,60,1.4*,0.8*
O=C1c2ccccc2C(=O)N1SC1CCCCC1,76,0.6*,62,82,81
O=C(/C=C/c1cccc([N+](=O)[O-])c1)NC(=S)Nc1cccc(NC(=O)c2ccccc2Cl)c1,.,.,.,2.8*,11
Cc1c2ccccc2nc2c(F)c(NCCO)c(F)c(F)c12,.,.,.,68,56
C=C(C)COc1ccc(-c2nc(N)ncc2Oc2ccc(OC)cc2)c(O)c1,87,73,85,64,85
